Assay [1] is described as follows: inhibitors of TNFa-induced NFkB p65 translocation, primary screen, imaging, HUVEC, MLSMR starter and 10KST1 sets (AID 438;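 active = inhibition above 20% together with a positive visual image hit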;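 note: compound added about 3h40 before a 20 min TNFalpha stimulation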;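 for inhibition: signal is the nuclear over cytoplasmic p65 intensity ratio per well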). To be noted: HUVEC TNFa-induced p65 nuclear translocation; cell count: measured here: nuclei count (cytotoxicity indicator), at 2.08 µM; inhibition: at 2 µM, stronger effect = higher value, 0% TNFa-plus-vehicle, 100% no-TNFa wells.
Assay [2] can be described thus: reduction of polyQ htt aggregates in cells – imaging, exon1htt(103Q)mCFP cells, high-content imaging, primary screen (AID 483;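 active = visual image review flags a hit and inhibition of aggregation exceeds 20%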;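 note: compound exposure lasted 3 days before fixation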;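 for nuclei count: percent of the per-plate median nuclei count of sample wells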). To be noted: exon1htt(103Q)mCFP cell line, aggregate imaging, at 2 µM; inhibition of aggregation: stronger effect = higher value; nuclei count: measured here: cell count, toxicity.
Assay [3] can be described thus: endothelial E-selectin expression blockers – imaging, HUVEC, immunofluorescence, MLSMR starter and 10KST1 sets, primary screen (AID 487;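 active = visually confirmed hit in the image check and inhibition above 20%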;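 for inhibition: signal is fraction of cell area covered by stained E-selectin grains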;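 for nuclei count: 100% = median nuclei count of all wells on the same plate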). To be noted: HUVEC TNFalpha-induced E-selectin immunofluorescence imaging, at 2 µM; inhibition: stronger effect = higher value; nuclei count: measured here: cell number, toxicity.
Assay [4] deals with Voltage-gated potassium channel subunit beta-2 (Rattus norvegicus) (UniProt P62483). In words: inhibitors of rat Kvbeta2 reductase activity – biochemical, NADPH fluorescence, primary screen (AID 622;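 active = fluorescence slope higher than the sample average by over 3 SD, cut at about -0.22 in these data, passing the limit was not always enough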;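 note: slope of raw intensity against log time taken from 70 to 1610 s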). To be noted: recombinant KvBeta, 4-cyanobenzaldehyde reduction, at 10 µM, stronger effect = higher value.
The target is the same in assay [5]. In words: enhancers of rat Kvbeta2 NADPH turnover – biochemical, NADPH fluorescence, primary screen (AID 623).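 Note: fluorescence intensity change per second fitted from 20 to 320 s.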 To be noted: Recombinant KvBeta, NADPH fluorescence decrease slope, 10 min; at 10 µM; stronger effect = lower value.
Assay [6] deals with Muscarinic acetylcholine receptor M4 (Homo sapiens) (UniProt P08173). Put plainly: M4-linked GIRK flux change, two-sided – cell-based, HEK293 M4/GIRK, thallium flux, BTC-AM, M4 allosteric agonist project, primary screen (AID 625;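 active = fluorescence slope after compound addition differing from the mean of all tested samples at 99.7% confidence, mostly higher but some lower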;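 note: thallium influx through GIRK channels coupled to M4 in HEK293 cells with BTC-AM dye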). To be noted: at 10 µM, actives lie on both sides. In short, it runs like this: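 Material – HEK293 cells with M4 receptor and GIRK channels · Buffer or medium – pH 7.3 thallium assay buffer · Doses – one dose, 10 µM final · Timing – cells overnight at 37 °C, BTC-AM loading 1 h, reads 2 min total · Measured by – kinetic fluorescence with BTC-AM dye · Controls – carbachol and DMSO controls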

Assay [7] can be described thus: blockers of RIG-like receptor reporter activation – cell-based, Sendai virus stimulus, luciferase, 10K MLSCN set, TLR/RLR signaling modifier project, primary screen (AID 602276;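 active = inhibition at or above 50% at 10 µM; inactive = inhibition below 50%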;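 note: firefly luciferase from ISG56 promoter only with Renilla not read in this screen; 0% = Sendai virus plus DMSO and 100% = medium plus DMSO without virus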). To be noted: HEK293 RL24 IRF3 luciferase reporter, at 10 µM, stronger effect = higher value.
The nature of assay [8]: TLR3 IRF3 reporter activation blockers – cell-based, poly I:C stimulus, luciferase, 10K MLSCN set, primary screen (AID 602277;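 active = inhibition of the reporter signal at or above 50%; inactive = inhibition below 50%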). To be noted: HEK293-TLR3 RL24 IRF3 luciferase reporter, at 10 µM, stronger effect = higher value.

Calls of active or inactive are those of the source.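 Rule for the calls, unless noted: active = NADPH fluorescence slope more negative than the mean of all samples by about 3 SD, 99.7% confidence; inactive = the rest.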

Voltage-gated potassium channel subunit beta-2 (Rattus norvegicus), sequence (P62483 whole entry, looked up): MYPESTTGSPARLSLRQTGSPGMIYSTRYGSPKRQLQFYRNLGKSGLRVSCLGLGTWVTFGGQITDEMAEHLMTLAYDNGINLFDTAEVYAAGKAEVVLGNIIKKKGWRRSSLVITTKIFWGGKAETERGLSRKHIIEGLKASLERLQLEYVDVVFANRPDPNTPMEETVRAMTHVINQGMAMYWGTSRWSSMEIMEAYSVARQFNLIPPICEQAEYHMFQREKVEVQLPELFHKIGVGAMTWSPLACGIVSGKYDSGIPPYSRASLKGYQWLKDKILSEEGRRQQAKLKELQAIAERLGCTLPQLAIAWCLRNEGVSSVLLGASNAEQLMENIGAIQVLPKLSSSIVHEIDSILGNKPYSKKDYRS
Muscarinic acetylcholine receptor M4 (Homo sapiens), sequence (P08173 whole entry, looked up): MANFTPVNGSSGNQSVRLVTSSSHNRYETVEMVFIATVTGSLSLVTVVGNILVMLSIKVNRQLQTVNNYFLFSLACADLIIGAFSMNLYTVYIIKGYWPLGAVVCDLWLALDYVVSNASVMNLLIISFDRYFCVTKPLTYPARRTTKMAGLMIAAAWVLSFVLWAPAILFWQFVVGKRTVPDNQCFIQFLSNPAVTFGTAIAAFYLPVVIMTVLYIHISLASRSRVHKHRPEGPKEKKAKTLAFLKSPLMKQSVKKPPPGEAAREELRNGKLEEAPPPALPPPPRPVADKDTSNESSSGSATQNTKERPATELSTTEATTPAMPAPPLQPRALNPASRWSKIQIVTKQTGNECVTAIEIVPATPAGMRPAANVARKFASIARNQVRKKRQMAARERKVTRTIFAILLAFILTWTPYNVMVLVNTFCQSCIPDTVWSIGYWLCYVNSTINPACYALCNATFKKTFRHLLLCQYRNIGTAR

As to `CCOc1cc(C(=O)N2CCN(c3ccccc3)CC2)cc(OCC)c1OCC`, the cell count in assay [1] stood at 284. The inhibition in assay [1] is 14.5% (inactive); in assay [3], 11.1% (inactive); in assay [7] it was 12.4% (inactive); in assay [8] it was 15.3% (inactive). In addition, the inhibition of aggregation in assay [2] was 39.7% (active). Besides, the nuclei count in assay [2] came to 88.2%; in assay [3] it was 90.3%. The fluorescence slope in assay [4] was -0.559 (inactive); in assay [6], 0.00369 (inactive). Besides, in assay [5], the NADPH fluorescence slope was -2.8e-05 (inactive).

In the case of `CCn1c(=N)n(CC(=O)C23CC4CC(CC(C4)C2)C3)c2ccccc21`, the cell count in assay [1] amounted to 721. The inhibition was -26.7% (inactive) in assay [1], -45.9% (inactive) in assay [3], 1.98% (inactive) in assay [7] and 23.3% (inactive) in assay [8]. Moreover, the inhibition of aggregation in assay [2] is -8.2% (inactive). Further, the nuclei count in assay [2] came out at 93.6%; in assay [3] it was 117%. Moreover, the fluorescence slope was -0.271 (inactive) in assay [4] and 0.00365 (inactive) in assay [6]. Besides, the NADPH fluorescence slope in assay [5] was -1.5e-05 (inactive).

With `O=C1CC(c2ccco2)CC(O)=C1C=NCC1NCCc2ccccc21` (centres undefined), the cell count in assay [1] worked out at 330. In addition, the inhibition in assay [1] is -2.8% (inactive); in assay [3], -123% (inactive); in assay [7] it was 17.9% (inactive); in assay [8] it was 27.2% (inactive). For the same compound, the inhibition of aggregation in assay [2] is 5.8% (inactive). The nuclei count in assay [2] was 94.2%; in assay [3] it was 125%. For the same compound, the fluorescence slope in assay [4] was -0.511 (inactive); in assay [6] it was 0.00572 (inactive). The NADPH fluorescence slope in assay [5] is 2.1e-05 (inactive).

As to `CC(C)(C)C(=O)Oc1cc(N)n(S(=O)(=O)c2ccccc2)n1`, the cell count in assay [1] worked out at 228. Also, the inhibition was -0.3% (inactive) in assay [1], -24.6% (inactive) in assay [3], -12% (inactive) in assay [7] and -7.53% (inactive) in assay [8]. Also, in assay [2], the inhibition of aggregation was -1.1% (inactive). Moreover, the nuclei count was 109% in assay [2] and 129% in assay [3]. Further, the fluorescence slope was -0.52 (inactive) in assay [4] and 0.00539 (inactive) in assay [6]. Also, in assay [5], the NADPH fluorescence slope was -5.6e-05 (inactive).

On to `CCCCn1nnnc1SCC(=O)Nc1cccc(C)n1`, for which the cell count in assay [1] stood at 554. For the same compound, the inhibition is -46.9% (inactive) in assay [1], -47.5% (inactive) in assay [3], -10.8% (inactive) in assay [7] and -6.38% (inactive) in assay [8]. Further, the inhibition of aggregation in assay [2] is 9% (inactive). Also, the nuclei count in assay [2] turned out to be 112%; in assay [3] it was 107%. For the same compound, the fluorescence slope in assay [4] is -0.329 (inactive); in assay [6], 0.00669 (inactive). Besides, in assay [5], the NADPH fluorescence slope is -3.8e-05 (inactive).

With `CC1CC(=O)C2=C(C1)OC(N)=C(C#N)C2c1coc2ccccc2c1=O` (centres undefined), the cell count in assay [1] came out at 282. The inhibition in assay [1] was -10.1% (inactive); in assay [3], 24.1% (inactive); in assay [7], 19.2% (inactive); in assay [8], 23.4% (inactive). Moreover, the inhibition of aggregation in assay [2] was 8.2% (inactive). The values for the nuclei count in assay [2] and in assay [3] were 79.3% and 82.2%, respectively. Also, the fluorescence slope was -0.514 (inactive) in assay [4] and 0.00433 (inactive) in assay [6]. In addition, in assay [5], the NADPH fluorescence slope was -4.1e-05 (inactive).

For the compound `Cc1cc(-c2nc3ncccc3o2)ccc1N`, the cell count in assay [1] was determined as 306. Also, the inhibition in assay [1] is -8.9% (inactive); in assay [3], -35.5% (inactive); in assay [7] it was -34.7% (inactive); in assay [8], -101% (inactive). In assay [2], the inhibition of aggregation was 23.3% (inactive). The nuclei count came to 102% in assay [2] and 99.8% in assay [3]. Further, the fluorescence slope is -0.0237 (inactive) in assay [4] and 0.00386 (inactive) in assay [6]. The NADPH fluorescence slope in assay [5] is 9.6e-08 (inactive).

Regarding `COc1ccc(CN2C(=O)C(O)(CC(=O)c3c(C)n[nH]c3C)c3ccccc32)cc1OC` (centres undefined), in assay [1], the cell count is 264. In addition, the inhibition is -12.6% (inactive) in assay [1], -27.7% (inactive) in assay [3], 15.2% (inactive) in assay [7] and 9.8% (inactive) in assay [8]. In assay [2], the inhibition of aggregation is -2.3% (inactive). Besides, the nuclei count in assay [2] stood at 92.8%; in assay [3] it was 97.3%. Also, the values for the fluorescence slope in assay [4] and in assay [6] were -0.481 (inactive) and 0.00507 (inactive), respectively. Besides, in assay [5], the NADPH fluorescence slope is -4.5e-05 (inactive).

Regarding `CC(=O)Nc1ccc(NC2=CC(=O)CC(C)(C)C2)cc1`, in assay [1], the cell count was determined as 424. Further, the inhibition is 1% (inactive) in assay [1], -60% (inactive) in assay [3], 18.6% (inactive) in assay [7] and 17.5% (inactive) in assay [8]. For the same compound, the inhibition of aggregation in assay [2] is 14% (inactive). The nuclei count in assay [2] is 107%; in assay [3], 119%. The fluorescence slope in assay [4] was -0.541 (inactive); in assay [6], 0.00709 (inactive). Also, the NADPH fluorescence slope in assay [5] was -5.8e-05 (inactive).

As to `Cc1cccc(-c2noc(CCC(=O)Nc3ccccc3)n2)c1`, the cell count in assay [1] was determined as 430. The inhibition is 9.5% (inactive) in assay [1], 68.5% (inactive) in assay [3], -7.26% (inactive) in assay [7] and -4.8% (inactive) in assay [8]. Further, the inhibition of aggregation in assay [2] is 7.6% (inactive). Also, the values for the nuclei count in assay [2] and in assay [3] were 92.6% and 140%, respectively. Also, the fluorescence slope in assay [4] was -0.289 (inactive); in assay [6], 0.00559 (inactive). The NADPH fluorescence slope in assay [5] was -2.3e-05 (inactive).

As for `Cc1ccc2nc(SCC(=O)NCc3ccco3)c(C#N)cc2c1`, the cell count in assay [1] was found to be 388. The inhibition is -4.7% (inactive) in assay [1], 1.8% (inactive) in assay [3], -4.71% (inactive) in assay [7] and -2.98% (inactive) in assay [8]. For the same compound, in assay [2], the inhibition of aggregation is 17.5% (inactive). Moreover, the nuclei count in assay [2] came to 100%; in assay [3], 99.6%. Further, the fluorescence slope was -0.592 (inactive) in assay [4] and 0.00711 (inactive) in assay [6]. Further, in assay [5], the NADPH fluorescence slope is 1.6e-05 (inactive).

On to `O=S(=O)(NCC(O)COCc1ccco1)c1cccs1` (centres undefined), for which the cell count in assay [1] was found to be 297. Besides, the inhibition in assay [1] was 8% (inactive); in assay [3], 1.6% (inactive); in assay [7], 2.99% (inactive); in assay [8], 8.32% (inactive). Besides, the inhibition of aggregation in assay [2] was -14.1% (inactive). The nuclei count in assay [2] came to 108%; in assay [3], 97.5%. Besides, the fluorescence slope in assay [4] is -0.587 (inactive); in assay [6], 0.00581 (inactive). The NADPH fluorescence slope in assay [5] was -3.7e-05 (inactive).

For the compound `Cn1c(=O)c2ncn(CC(=O)NCCOc3ccccc3)c2n(C)c1=O`, the cell count in assay [1] turned out to be 503. Besides, the inhibition in assay [1] was -4.4% (inactive); in assay [3], 43% (inactive); in assay [7], 18% (inactive); in assay [8], 14.3% (inactive). The inhibition of aggregation in assay [2] was -3.1% (inactive). Besides, the nuclei count was 98% in assay [2] and 91.5% in assay [3]. In addition, the figures for the fluorescence slope in assay [4] and in assay [6] were -0.52 (inactive) and 0.00467 (inactive), respectively. Besides, the NADPH fluorescence slope in assay [5] was 2.9e-06 (inactive).

Regarding `O=C(O)C1CSC2c3ccccc3C(=O)N12` (centres undefined), the cell count in assay [1] turned out to be 729. Further, the inhibition is -4.7% (inactive) in assay [1], -66.8% (inactive) in assay [3], 11.2% (inactive) in assay [7] and 19% (inactive) in assay [8]. For the same compound, the inhibition of aggregation in assay [2] is -3.2% (inactive). In addition, the nuclei count in assay [2] came out at 96.3%; in assay [3] it was 107%. Besides, the fluorescence slope is -0.577 (inactive) in assay [4] and 0.00676 (inactive) in assay [6]. Besides, the NADPH fluorescence slope in assay [5] is -6.7e-06 (inactive).

A word on the inhibition: it is the drop in the measured response relative to a control, in per cent.

The values above are taken from PubChem BioAssay.
